{"source": "ChEMBL document CHEMBL5696442", "about": "“Discovery of type II inhibitors of TGFβ-activated kinase 1 (TAK1) and mitogen-activated protein kinase kinase kinase kinase 2 (MAP4K2)” (J Med Chem, 2015)", "key": {"[1]": {"target": "Serine/threonine-protein kinase 35 (Homo sapiens) (UniProt Q8TDR2)", "sequence (Q8TDR2 whole entry)": "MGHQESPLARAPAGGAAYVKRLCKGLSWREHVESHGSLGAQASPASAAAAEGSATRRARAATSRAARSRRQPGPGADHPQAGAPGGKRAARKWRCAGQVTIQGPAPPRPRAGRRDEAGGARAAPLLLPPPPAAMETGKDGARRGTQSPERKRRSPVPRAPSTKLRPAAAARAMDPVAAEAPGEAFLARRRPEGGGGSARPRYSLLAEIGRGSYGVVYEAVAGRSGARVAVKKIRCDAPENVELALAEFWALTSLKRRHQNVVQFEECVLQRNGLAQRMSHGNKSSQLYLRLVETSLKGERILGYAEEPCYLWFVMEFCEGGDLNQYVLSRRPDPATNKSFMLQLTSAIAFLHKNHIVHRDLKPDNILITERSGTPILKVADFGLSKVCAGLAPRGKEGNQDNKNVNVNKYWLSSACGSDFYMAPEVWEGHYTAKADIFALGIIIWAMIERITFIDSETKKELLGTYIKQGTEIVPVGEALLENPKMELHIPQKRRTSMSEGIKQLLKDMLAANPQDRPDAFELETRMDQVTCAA", "experiment": "Inhibition of STK35 (unknown origin) at 10 uM by Ambit Kinomescan binding assay relative to control; values are per cent of control"}, "[2]": {"target": "Serine/threonine-protein kinase Nek4 (Homo sapiens) (UniProt P51957)", "experiment": "Inhibition of NEK4 K2 labeling site in human Huh-7 cells at 10 uM by KiNativ Profiling analysis relative to control", "format": "cell-based"}, "[3]": {"target": "T1, Serine/threonine-protein kinase D3 (Homo sapiens) (UniProt O94806)", "T1 sequence (whole entry)": "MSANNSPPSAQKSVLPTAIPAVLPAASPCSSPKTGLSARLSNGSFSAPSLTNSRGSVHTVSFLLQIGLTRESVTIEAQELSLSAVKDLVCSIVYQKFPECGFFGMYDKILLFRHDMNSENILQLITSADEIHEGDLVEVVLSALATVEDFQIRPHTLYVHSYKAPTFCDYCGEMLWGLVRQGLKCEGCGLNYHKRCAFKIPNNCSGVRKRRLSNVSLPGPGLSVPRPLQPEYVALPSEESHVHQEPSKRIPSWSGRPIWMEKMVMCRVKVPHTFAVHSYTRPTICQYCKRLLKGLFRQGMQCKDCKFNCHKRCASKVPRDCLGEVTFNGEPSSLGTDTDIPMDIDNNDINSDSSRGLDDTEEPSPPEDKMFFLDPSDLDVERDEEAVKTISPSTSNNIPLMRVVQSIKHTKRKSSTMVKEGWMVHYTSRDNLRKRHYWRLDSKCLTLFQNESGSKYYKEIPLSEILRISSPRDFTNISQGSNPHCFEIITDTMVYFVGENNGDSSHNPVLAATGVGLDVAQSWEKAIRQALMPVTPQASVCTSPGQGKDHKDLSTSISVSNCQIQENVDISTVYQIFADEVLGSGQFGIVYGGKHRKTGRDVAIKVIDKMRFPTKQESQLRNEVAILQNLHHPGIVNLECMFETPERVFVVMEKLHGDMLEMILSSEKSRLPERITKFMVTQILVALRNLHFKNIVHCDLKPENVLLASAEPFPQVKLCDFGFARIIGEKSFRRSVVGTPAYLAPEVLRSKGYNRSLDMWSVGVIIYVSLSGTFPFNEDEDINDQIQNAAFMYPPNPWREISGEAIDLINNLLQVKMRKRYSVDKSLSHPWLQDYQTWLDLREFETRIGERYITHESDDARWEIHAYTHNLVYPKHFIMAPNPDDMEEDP", "experiment": "Inhibition of PKD3 K2 labeling site in human Huh-7 cells at 10 uM by KiNativ Profiling analysis relative to control", "format": "cell-based"}, "[4]": {"target": "Dual specificity protein kinase TTK (Homo sapiens) (UniProt P33981)", "sequence (P33981 whole entry)": "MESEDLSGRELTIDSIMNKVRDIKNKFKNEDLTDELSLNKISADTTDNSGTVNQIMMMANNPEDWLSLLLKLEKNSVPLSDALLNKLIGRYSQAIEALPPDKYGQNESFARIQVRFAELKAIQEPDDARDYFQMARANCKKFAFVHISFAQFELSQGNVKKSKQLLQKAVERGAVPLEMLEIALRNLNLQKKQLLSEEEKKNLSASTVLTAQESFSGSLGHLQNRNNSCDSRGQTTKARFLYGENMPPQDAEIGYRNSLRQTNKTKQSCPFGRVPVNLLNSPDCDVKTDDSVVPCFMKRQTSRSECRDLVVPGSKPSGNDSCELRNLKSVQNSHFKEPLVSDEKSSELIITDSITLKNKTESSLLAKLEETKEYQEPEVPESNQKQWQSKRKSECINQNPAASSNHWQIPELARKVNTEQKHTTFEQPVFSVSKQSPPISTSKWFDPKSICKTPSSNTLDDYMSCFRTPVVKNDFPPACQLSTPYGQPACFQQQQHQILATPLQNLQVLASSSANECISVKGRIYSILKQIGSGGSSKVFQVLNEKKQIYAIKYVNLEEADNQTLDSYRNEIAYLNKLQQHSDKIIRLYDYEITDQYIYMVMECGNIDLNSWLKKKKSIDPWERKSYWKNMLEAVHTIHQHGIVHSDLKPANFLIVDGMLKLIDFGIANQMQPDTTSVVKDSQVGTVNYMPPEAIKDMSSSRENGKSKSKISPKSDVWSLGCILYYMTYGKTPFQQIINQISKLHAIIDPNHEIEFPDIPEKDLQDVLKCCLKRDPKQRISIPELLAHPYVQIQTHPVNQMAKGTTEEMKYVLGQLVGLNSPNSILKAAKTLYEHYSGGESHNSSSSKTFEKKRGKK", "experiment": "Inhibition of TTK (unknown origin) at 10 uM by Ambit Kinomescan binding assay relative to control; values are per cent of control"}, "[5]": {"target": "Glycogen synthase kinase-3 beta (Homo sapiens) (UniProt P49841)", "experiment": "Inhibition of GSK3B Lys2 labeling site in human A-375 cells at 5 uM by KiNativ Profiling analysis relative to control", "format": "cell-based"}, "[6]": {"target": "Protein kinase C theta type (Homo sapiens) (UniProt Q04759)", "sequence (Q04759 whole entry, looked up)": "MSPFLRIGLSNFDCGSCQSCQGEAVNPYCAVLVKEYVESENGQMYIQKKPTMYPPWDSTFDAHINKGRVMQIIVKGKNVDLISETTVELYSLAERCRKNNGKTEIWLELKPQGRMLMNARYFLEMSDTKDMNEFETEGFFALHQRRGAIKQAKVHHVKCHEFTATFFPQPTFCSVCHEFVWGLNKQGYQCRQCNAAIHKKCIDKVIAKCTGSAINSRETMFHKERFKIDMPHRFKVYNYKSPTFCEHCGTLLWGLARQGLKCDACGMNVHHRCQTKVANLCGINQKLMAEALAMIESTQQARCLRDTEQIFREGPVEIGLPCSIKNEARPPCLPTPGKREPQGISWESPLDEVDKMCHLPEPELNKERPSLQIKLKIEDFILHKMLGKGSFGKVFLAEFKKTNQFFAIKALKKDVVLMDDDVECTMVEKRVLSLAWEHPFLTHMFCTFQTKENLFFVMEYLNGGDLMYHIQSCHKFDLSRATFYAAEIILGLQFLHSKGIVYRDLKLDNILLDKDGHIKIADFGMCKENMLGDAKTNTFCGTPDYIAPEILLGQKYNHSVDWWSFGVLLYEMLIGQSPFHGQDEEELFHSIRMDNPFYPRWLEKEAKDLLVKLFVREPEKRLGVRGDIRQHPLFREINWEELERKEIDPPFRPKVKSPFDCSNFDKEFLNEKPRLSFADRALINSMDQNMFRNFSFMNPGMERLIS", "experiment": "Inhibition of PRKCQ (unknown origin) at 1 uM by Ambit Kinomescan binding assay relative to control", "in_short": "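In vitro ATP-site competition binding assay against a panel of over 420 kinases (KinomeScan), with compound tested at 10 or 1 μM.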"}, "[7]": {"target": "Calcium/calmodulin-dependent protein kinase type II subunit gamma (Homo sapiens) (UniProt Q13555)", "experiment": "Inhibition of CaMK2g Lys1 labeling site harbouring TSTQEYAAKIINTK in human A-375 cells at 5 uM by KiNativ Profiling analysis relative to control", "format": "cell-based"}, "[8]": {"target": "Serine/threonine-protein kinase Chk2 (Homo sapiens) (UniProt O96017)", "experiment": "Inhibition of CHEK2 (unknown origin) at 1 uM by Ambit Kinomescan binding assay relative to control"}, "[9]": {"target": "T2, Serine/threonine-protein kinase TAO3 (Homo sapiens) (UniProt Q9H2K8)", "T2 sequence (whole entry)": "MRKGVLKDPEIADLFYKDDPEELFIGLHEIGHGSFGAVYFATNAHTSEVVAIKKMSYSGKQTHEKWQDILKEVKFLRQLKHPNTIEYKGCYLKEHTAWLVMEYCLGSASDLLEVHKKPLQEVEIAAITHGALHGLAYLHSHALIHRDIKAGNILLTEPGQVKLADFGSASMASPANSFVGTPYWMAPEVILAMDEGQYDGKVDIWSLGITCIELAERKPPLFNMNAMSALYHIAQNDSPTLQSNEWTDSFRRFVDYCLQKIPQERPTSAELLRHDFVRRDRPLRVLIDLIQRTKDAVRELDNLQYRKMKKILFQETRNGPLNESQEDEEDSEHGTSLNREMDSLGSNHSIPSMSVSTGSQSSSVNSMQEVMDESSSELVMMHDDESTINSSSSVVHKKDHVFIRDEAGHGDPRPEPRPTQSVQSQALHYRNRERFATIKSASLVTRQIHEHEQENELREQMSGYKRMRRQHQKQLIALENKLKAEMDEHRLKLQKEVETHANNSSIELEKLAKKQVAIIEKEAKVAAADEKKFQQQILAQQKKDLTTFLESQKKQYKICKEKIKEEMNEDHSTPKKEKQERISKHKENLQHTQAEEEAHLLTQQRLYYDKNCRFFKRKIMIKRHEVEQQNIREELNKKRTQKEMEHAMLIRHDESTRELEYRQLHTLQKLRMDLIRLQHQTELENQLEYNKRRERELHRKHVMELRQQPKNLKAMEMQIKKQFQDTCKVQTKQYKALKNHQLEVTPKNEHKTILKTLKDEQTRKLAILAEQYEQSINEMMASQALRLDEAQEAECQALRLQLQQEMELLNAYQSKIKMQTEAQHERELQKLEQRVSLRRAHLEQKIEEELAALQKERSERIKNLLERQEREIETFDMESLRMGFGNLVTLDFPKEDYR", "experiment": "Inhibition of TAO3 Lys2 labeling site in human A-375 cells at 5 uM by KiNativ Profiling analysis relative to control", "format": "cell-based"}, "[10]": {"target": "Focal adhesion kinase 1 (Homo sapiens) (UniProt Q05397)", "sequence (Q05397 2-1052 limits assumed)": "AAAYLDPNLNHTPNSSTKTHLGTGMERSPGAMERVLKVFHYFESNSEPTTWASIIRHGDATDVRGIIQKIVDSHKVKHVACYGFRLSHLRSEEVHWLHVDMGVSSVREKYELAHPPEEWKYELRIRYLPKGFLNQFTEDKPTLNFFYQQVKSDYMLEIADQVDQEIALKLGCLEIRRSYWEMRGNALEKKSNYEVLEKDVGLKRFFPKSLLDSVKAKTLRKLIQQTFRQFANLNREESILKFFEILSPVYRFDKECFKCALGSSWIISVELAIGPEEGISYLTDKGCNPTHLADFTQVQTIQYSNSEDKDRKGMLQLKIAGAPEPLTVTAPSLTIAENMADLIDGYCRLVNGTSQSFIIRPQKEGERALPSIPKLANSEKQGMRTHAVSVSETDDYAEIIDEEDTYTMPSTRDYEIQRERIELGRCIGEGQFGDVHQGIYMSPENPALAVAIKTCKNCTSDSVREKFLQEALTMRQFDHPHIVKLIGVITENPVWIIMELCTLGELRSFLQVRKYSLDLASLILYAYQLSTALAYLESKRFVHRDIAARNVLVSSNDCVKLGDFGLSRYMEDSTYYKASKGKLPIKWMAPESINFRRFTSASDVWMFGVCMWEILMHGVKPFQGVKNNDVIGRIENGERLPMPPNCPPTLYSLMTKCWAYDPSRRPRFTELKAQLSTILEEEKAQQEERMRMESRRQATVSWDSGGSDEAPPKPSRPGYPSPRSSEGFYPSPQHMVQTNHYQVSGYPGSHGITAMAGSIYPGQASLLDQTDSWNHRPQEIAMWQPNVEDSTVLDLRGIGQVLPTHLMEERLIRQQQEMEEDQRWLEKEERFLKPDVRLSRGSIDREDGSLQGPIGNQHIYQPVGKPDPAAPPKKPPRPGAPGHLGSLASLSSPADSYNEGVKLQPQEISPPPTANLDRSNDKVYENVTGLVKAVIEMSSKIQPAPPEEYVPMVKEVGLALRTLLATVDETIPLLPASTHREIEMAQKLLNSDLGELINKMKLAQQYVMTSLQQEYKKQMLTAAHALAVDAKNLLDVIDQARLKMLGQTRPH", "experiment": "Inhibition of FAK ACT labeling site in human Huh-7 cell lysate at 1 uM by KiNativ Profiling analysis relative to control", "format": "subcellular"}, "[11]": {"target": "Mitogen-activated protein kinase kinase kinase 4 (Homo sapiens) (UniProt Q9Y6R4)", "sequence (Q9Y6R4 whole entry)": "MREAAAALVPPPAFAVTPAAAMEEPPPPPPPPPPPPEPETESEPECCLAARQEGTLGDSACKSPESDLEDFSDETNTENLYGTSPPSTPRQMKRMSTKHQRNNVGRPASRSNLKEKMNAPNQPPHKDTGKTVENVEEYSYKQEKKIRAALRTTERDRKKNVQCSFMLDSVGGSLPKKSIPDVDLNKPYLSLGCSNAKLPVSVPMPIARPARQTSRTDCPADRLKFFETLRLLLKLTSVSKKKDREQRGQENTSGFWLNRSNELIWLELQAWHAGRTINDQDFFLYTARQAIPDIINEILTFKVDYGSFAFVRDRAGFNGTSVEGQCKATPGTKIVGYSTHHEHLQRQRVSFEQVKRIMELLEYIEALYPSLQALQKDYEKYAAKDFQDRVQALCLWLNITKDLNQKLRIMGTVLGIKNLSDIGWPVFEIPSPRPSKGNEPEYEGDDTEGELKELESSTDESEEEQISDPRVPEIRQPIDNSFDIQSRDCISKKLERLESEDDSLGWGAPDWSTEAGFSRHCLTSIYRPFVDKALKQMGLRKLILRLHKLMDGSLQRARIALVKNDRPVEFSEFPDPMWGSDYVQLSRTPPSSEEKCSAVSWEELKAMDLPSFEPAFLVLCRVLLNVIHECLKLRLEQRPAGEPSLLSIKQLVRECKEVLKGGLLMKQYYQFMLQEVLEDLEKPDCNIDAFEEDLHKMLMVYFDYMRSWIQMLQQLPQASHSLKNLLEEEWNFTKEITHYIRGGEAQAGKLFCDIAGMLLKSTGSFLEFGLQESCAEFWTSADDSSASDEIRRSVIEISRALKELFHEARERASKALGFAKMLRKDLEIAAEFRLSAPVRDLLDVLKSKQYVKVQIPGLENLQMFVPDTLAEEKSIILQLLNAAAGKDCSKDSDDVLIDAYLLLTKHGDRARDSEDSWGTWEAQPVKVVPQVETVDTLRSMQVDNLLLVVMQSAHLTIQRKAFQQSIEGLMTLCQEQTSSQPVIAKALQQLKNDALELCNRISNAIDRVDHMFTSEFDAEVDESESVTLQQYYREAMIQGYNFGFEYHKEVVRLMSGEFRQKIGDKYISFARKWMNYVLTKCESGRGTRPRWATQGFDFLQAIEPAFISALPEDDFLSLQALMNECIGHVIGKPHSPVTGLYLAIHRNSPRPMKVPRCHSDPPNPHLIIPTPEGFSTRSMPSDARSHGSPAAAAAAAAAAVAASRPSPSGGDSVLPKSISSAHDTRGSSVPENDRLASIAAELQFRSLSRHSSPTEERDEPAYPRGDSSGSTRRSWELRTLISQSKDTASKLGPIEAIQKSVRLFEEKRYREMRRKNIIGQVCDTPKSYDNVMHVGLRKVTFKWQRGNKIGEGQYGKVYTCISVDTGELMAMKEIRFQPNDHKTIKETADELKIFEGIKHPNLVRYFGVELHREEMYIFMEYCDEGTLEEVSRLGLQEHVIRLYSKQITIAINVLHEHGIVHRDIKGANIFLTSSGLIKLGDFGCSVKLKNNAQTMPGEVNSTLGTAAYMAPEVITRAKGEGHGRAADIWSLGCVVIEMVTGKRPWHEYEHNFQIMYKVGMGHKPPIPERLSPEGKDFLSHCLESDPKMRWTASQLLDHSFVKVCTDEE", "experiment": "Inhibition of MAP3K4 Lys2 labeling site in human Huh-7 cells at 1 uM by KiNativ Profiling analysis relative to control", "format": "cell-based"}, "[12]": {"target": "Phosphatidylinositol 4,5-bisphosphate 3-kinase catalytic subunit beta isoform (Homo sapiens) (UniProt P42338)", "experiment": "Inhibition of PIK3CB ATP labeling site harbouring VFGEDSVGVIFKNGDDLRQDMLTLQMLR in human Huh-7 cell lysate at 1 uM by KiNativ Profiling analysis relative to control", "format": "subcellular"}}}
{"compound": "CCN1CCN(Cc2ccc(NC(=O)c3ccc(C)c(Oc4ccnc5[nH]ccc45)c3)cc2C(F)(F)F)CC1", "values": [{"measurement": "residual activity", "setting": "[1]", "result": 3, "unit": "%"}, {"measurement": "inhibition", "setting": "[2]", "result": 11.4, "unit": "%"}, {"measurement": "inhibition", "setting": "[3]", "result": 17.2, "unit": "%"}, {"measurement": "residual activity", "setting": "[4]", "result": 24, "unit": "%"}]}
{"compound": "CCN1CCN(Cc2ccc(NC(=O)c3ccc(C)c(/C=C/c4cnc5[nH]ccc5c4OC)c3)cc2C(F)(F)F)CC1", "values": [{"measurement": "inhibition", "setting": "[5]", "result": 34.6, "unit": "%"}, {"measurement": "inhibition", "setting": "[6]", "result": 83, "unit": "%"}, {"measurement": "inhibition", "setting": "[7]", "result": 14.6, "unit": "%"}, {"measurement": "inhibition", "setting": "[8]", "result": 82, "unit": "%"}, {"measurement": "inhibition", "setting": "[9]", "result": 66.2, "unit": "%"}]}
{"compound": "CNc1cc(Oc2cc(C(=O)Nc3cc(N4CCN(C)CC4)cc(C(F)(F)F)c3)ccc2C)ncn1", "values": [{"measurement": "inhibition", "setting": "[10]", "result": 16, "unit": "%"}, {"measurement": "inhibition", "setting": "[11]", "result": 77, "unit": "%"}, {"measurement": "inhibition", "setting": "[12]", "result": 15.8, "unit": "%"}]}
